Each structure is given as a SMILES string.

The assay concerns the target T1, Beta-lactamase OXA-9 (Klebsiella aerogenes) (UniProt P0A3M4).
T1 sequence (whole entry): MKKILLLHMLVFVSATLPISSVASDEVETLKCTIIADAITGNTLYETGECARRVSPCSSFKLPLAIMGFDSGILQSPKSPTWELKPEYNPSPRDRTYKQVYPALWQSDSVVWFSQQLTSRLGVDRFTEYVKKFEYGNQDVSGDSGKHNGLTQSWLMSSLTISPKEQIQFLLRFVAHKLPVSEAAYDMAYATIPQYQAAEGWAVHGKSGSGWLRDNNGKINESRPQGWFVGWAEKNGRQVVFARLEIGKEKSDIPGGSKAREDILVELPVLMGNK
Put plainly: Inhibition of beta-lactamase of Enterobacter aerogenes relative to oxacillin sulfoxide(=1). The method in brief: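 Partially purified Enterobacter aerogenes β-lactamase at constant concentration in pH 8.5 phosphate buffer, 25 °C, hydrolysing cephalothin (2.6 × 10^-4 M). Inhibitors tested at 3.4 × 10^-7 to 8.5 × 10^-5 M. Initial hydrolysis rates with (v_i) and without (v) inhibitor followed by absorbance at 260 nm and estimated graphically. Ratio v/v_i expressed relative to a reference compound.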

Molecule `Cc1onc(-c2ccccc2)c1C(=O)N[C@@H]1C(=O)N2[C@@H]1[S+]([O-])C(C)(C)[C@@H]2C(=O)O` (stereo partly specified) yielded a Relative inhibition of 1.

Molecule `COc1cccc(OC)c1C(=O)N[C@@H]1C(=O)N2[C@@H]1SC(C)(C)[C@@H]2C(=O)O` showed a Relative inhibition of 50.

`COC(=O)[C@@H]1N2C(=O)[C@@H](NC(=O)c3c(-c4c(Cl)cccc4Cl)noc3C)[C@H]2SC1(C)C` displayed a Relative inhibition of 1500.

The molecule `COC(=O)[C@@H]1N2C(=O)[C@@H](NC(=O)c3c(-c4ccccc4Cl)noc3C)[C@H]2SC1(C)C` had a Relative inhibition of 270.

Consider `Cc1onc(-c2ccccc2Cl)c1C(=O)N[C@@H]1C(=O)N2[C@@H]1SC(C)(C)[C@@H]2C(=O)O`, for which the Relative inhibition is 5000.

Molecule `COC(=O)[C@@H]1N2C(=O)[C@@H](NC(=O)c3c(OC)cccc3OC)[C@H]2SC1(C)C` showed a Relative inhibition of 2.

In the case of `COC(=O)[C@@H]1N2C(=O)[C@@H](NC(=O)c3c(-c4ccccc4)noc3C)[C@H]2SC1(C)C`, the Relative inhibition worked out at 120.

The molecule `Cc1onc(-c2c(F)cccc2Cl)c1C(=O)N[C@@H]1C(=O)N2[C@@H]1SC(C)(C)[C@@H]2C(=O)O` came in with a Relative inhibition of 5000.

With `Cc1onc(-c2c(Cl)cccc2Cl)c1C(=O)N[C@@H]1C(=O)N2[C@@H]1SC(C)(C)[C@@H]2C(=O)O`, the Relative inhibition is 5000.

Consider `Cc1onc(-c2ccccc2Cl)c1C(=O)N[C@@H]1C(=O)N2[C@@H]1[S+]([O-])C(C)(C)[C@@H]2C(=O)O` (stereo partly specified), for which the Relative inhibition was found to be 370.

`Cc1onc(-c2ccccc2)c1C(=O)N[C@@H]1C(=O)N2[C@@H]1SC(C)(C)[C@@H]2C(=O)O` yielded a Relative inhibition of 5000.

The values above are taken from ChEMBL document CHEMBL1121568, “A multifaceted approach to the study of the side-chain conformation in beta-lactamase-resistant penicillins” (J Med Chem, 1980).
